Experimental data published in ChEMBL document CHEMBL4229460, “Design and biological evaluation of novel hybrids of 1, 5-diarylpyrazole and Chrysin for selective COX-2 inhibition” (Bioorg Med Chem, 2018).

How the values were obtained:
[1] = target: Prostaglandin G/H synthase 1 (Homo sapiens, UniProt P23219); test: Inhibition of COX1 (unknown origin) using arachidonic acid as substrate pretreated for 10 mins followed by substrate addition and measured after 2 mins by ELISA; format: ADME
B16-F10 = test: Antiproliferative activity against mouse B16F10 cells after 48 hrs by MTT assay; format: functional, cell-based; conditions: B16-F10, 48 h
Outline: (§1)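 Cells kept in DMEM with 10% FBS, penicillin/streptomycin, 37 °C, 5% CO₂. Seeded at 5 × 10⁴ cells/well and allowed to adhere 12 h. Exposed to 0, 0.1, 1, 10 and 100 μM (final) for 48 h. Viability read by MTT reduction at OD 570 nm with 630 nm reference. IC50 reported as mean ± SD of three independent experiments.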

A549 = test: Antiproliferative activity against human A549 cells after 48 hrs by MTT assay; format: functional, cell-based; conditions: A549, 48 h; outline: as §1
HeLa [2] = test: Antiproliferative activity against human HeLa cells after 48 hrs by MTT assay; format: functional, cell-based
HeLa [3] = test: Induction of apoptosis in human HeLa cells assessed as live cells at 1.25 uM after 24 hrs by Annexin-V-FITC/propidium iodide staining based flow cytometry (reference value: 94.6%); format: functional
Outline: (§2)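 HeLa seeded at 2 × 10⁵ cells/well. Dose series was 0, 1.25, 2.5, 5 and 10 μM for 24 h; time course was 5 μM for 12, 24, 36 or 48 h. Trypsinized and washed in ice-cold PBS, then stained in binding buffer with Annexin V-FITC and PI for 10 min in the dark. Flow cytometry scored early (Annexin⁺/PI⁻) and late (Annexin⁺/PI⁺) apoptotic cells.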

HeLa [4] = test: Induction of apoptosis in human HeLa cells assessed as early apoptotic cells at 1.25 uM after 24 hrs by Annexin-V-FITC/propidium iodide staining based flow cytometry (reference value: 2.98%); format: functional; outline: as §2
HeLa [5] = test: Induction of apoptosis in human HeLa cells assessed as late apoptotic cells at 1.25 uM after 24 hrs by Annexin-V-FITC/propidium iodide staining based flow cytometry (reference value: 1.72%); format: functional; outline: as §2
HeLa [6] = test: Induction of apoptosis in human HeLa cells assessed as necrotic cells at 2.5 uM after 24 hrs by Annexin-V-FITC/propidium iodide staining based flow cytometry (reference value: 0.242%); format: functional; outline: as §2
HeLa [7] = test: Induction of apoptosis in human HeLa cells assessed as early apoptotic cells at 5 uM after 24 hrs by Annexin-V-FITC/propidium iodide staining based flow cytometry (reference value: 1.24 to 2.98%); format: functional; outline: as §2
HeLa [8] = test: Induction of apoptosis in human HeLa cells assessed as late apoptotic cells at 5 uM after 24 hrs by Annexin-V-FITC/propidium iodide staining based flow cytometry (reference value: 1.72 to 2.57%); format: functional; outline: as §2
HeLa [9] = test: Induction of apoptosis in human HeLa cells assessed as live cells at 10 uM after 24 hrs by Annexin-V-FITC/propidium iodide staining based flow cytometry (reference value: 94.6%); format: functional; outline: as §2
HeLa [10] = test: Induction of apoptosis in human HeLa cells assessed as live cells at 5 uM after 12 hrs by Annexin-V-FITC/propidium iodide staining based flow cytometry (reference value: 95.1%); format: functional; outline: as §2
HeLa [11] = test: Induction of apoptosis in human HeLa cells assessed as early apoptotic cells at 5 uM after 12 hrs by Annexin-V-FITC/propidium iodide staining based flow cytometry (reference value: 1.24%); format: functional; outline: as §2
HeLa [12] = test: Induction of apoptosis in human HeLa cells assessed as necrotic cells at 5 uM after 12 hrs by Annexin-V-FITC/propidium iodide staining based flow cytometry (reference value: 1.12%); format: functional; outline: as §2
HeLa [13] = test: Induction of apoptosis in human HeLa cells assessed as early apoptotic cells at 5 uM after 36 hrs by Annexin-V-FITC/propidium iodide staining based flow cytometry (reference value: 1.24%); format: functional; outline: as §2
HeLa [14] = test: Induction of apoptosis in human HeLa cells assessed as late apoptotic cells at 5 uM after 36 hrs by Annexin-V-FITC/propidium iodide staining based flow cytometry (reference value: 2.57%); format: functional; outline: as §2
HeLa [15] = test: Induction of apoptosis in human HeLa cells assessed as live cells at 5 uM after 48 hrs by Annexin-V-FITC/propidium iodide staining based flow cytometry (reference value: 95.1%); format: functional; outline: as §2
HeLa [16] = test: Induction of apoptosis in human HeLa cells assessed as early apoptotic cells at 5 uM after 48 hrs by Annexin-V-FITC/propidium iodide staining based flow cytometry (reference value: 1.24%); format: functional; outline: as §2
HeLa [17] = test: Induction of apoptosis in human HeLa cells assessed as late apoptotic cells at 5 uM after 48 hrs by Annexin-V-FITC/propidium iodide staining based flow cytometry (reference value: 2.57%); format: functional; outline: as §2
HeLa [18] = test: Disruption of mitochondrial membrane potential in human HeLa cells assessed as intact mitochondrial membrane at 1.25 uM after 12 hrs by JC1 staining based flow cytometry (reference value: 99.2%); format: functional
HeLa [19] = test: Disruption of mitochondrial membrane potential in human HeLa cells assessed as collapse of the mitochondrial membrane potential at 10 uM after 12 hrs by JC1 staining based flow cytometry (reference value: 0.768%); format: functional
HeLa [20] = test: Disruption of mitochondrial membrane potential in human HeLa cells after 12 hrs by JC1 staining based flow cytometry; format: functional, cell-based
HeLa [21] = test: Cell cycle arrest in human HeLa cells assessed as accumulation at G1 phase at 1.25 uM after 24 hrs by propidium iodide staining based flow cytometry (reference value: 55.51%); format: functional
HeLa [22] = test: Cell cycle arrest in human HeLa cells assessed as accumulation at G1 phase at 2.5 uM after 24 hrs by propidium iodide staining based flow cytometry (reference value: 55.51%); format: functional
HeLa [23] = test: Cell cycle arrest in human HeLa cells assessed as accumulation at S phase at 2.5 uM after 24 hrs by propidium iodide staining based flow cytometry (reference value: 18.16%); format: functional
HeLa [24] = test: Cell cycle arrest in human HeLa cells assessed as accumulation at G2/M phase at 2.5 uM after 24 hrs by propidium iodide staining based flow cytometry (reference value: 21.45%); format: functional
HeLa [25] = test: Cell cycle arrest in human HeLa cells assessed as accumulation at S phase at 5 uM after 24 hrs by propidium iodide staining based flow cytometry (reference value: 18.16%); format: functional
HeLa [26] = test: Cell cycle arrest in human HeLa cells assessed as accumulation at G1 phase at 10 uM after 24 hrs by propidium iodide staining based flow cytometry (reference value: 55.51%); format: functional
HeLa [27] = test: Cell cycle arrest in human HeLa cells assessed as accumulation at S phase at 10 uM after 24 hrs by propidium iodide staining based flow cytometry (reference value: 18.16%); format: functional
HeLa [28] = test: Cell cycle arrest in human HeLa cells assessed as accumulation at G1 phase after 24 hrs by propidium iodide staining based flow cytometry; format: functional

Prostaglandin G/H synthase 1, sequence (P23219 whole entry): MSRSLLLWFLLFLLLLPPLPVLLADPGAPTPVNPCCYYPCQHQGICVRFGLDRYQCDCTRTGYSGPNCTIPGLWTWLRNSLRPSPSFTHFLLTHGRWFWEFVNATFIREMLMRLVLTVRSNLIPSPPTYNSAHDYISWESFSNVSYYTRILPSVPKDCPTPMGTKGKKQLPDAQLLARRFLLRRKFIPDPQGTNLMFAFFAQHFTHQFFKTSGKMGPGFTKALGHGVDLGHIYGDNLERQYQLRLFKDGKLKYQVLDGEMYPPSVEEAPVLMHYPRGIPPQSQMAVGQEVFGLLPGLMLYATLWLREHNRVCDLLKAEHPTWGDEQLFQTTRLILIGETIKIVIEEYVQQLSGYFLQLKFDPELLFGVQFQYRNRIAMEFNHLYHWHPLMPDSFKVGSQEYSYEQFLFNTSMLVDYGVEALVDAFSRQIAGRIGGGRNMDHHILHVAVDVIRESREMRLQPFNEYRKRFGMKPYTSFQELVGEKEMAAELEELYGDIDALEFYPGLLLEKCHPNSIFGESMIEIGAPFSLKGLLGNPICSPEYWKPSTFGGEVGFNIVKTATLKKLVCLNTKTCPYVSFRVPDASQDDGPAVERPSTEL

IC50 [1]: 47.5 µM
IC50 (B16-F10): 10.4 µM
IC50 (A549): 6.41 µM
IC50 (HeLa [2]): 1.12 µM
Compound: COc1ccc(-c2cc(COC(=O)COc3cc(O)c4c(=O)cc(-c5ccccc5)oc4c3)nn2-c2ccc(C)cc2)cc1
Activity (HeLa [3]): 83.2%
Activity (HeLa [4]): 12.6%
Activity (HeLa [5]): 5.16%
Activity (HeLa [6]): 0.332%
Activity (HeLa [7]): 31.6 - 34.7%
Activity (HeLa [8]): 0.9 - 7.15%
Activity (HeLa [9]): 51.4%
Activity (HeLa [10]): 67.7%
Activity (HeLa [11]): 22.7%
Activity (HeLa [12]): 1.71%
Activity (HeLa [13]): 40.4%
Activity (HeLa [14]): 7.82%
Activity (HeLa [15]): 18.1%
Activity (HeLa [16]): 73.2%
Activity (HeLa [17]): 7.54%
Activity (HeLa [18]): 96.5%
Activity (HeLa [19]): 13.3%
Activity (HeLa [20]): Dose-dependent effect
Activity (HeLa [21]): 62.63%
Activity (HeLa [22]): 67.88%
Activity (HeLa [23]): 18.61%
Activity (HeLa [24]): 9.58%
Activity (HeLa [25]): 15.67%
Activity (HeLa [26]): 76.02%
Activity (HeLa [27]): 14.82%
Activity (HeLa [28]): Dose-dependent effect
